Data reported in ChEMBL document CHEMBL4402562, “Discovery of Novel Peptidomimetic Boronate ClpP Inhibitors with Noncanonical Enzyme Mechanism as Potent Virulence Blockers in Vitro and in Vivo” (J Med Chem, 2020).
The source made the active and inactive calls. No cut-off for these calls is given here.

Key:
[1] = target: T1, ATP-dependent Clp protease proteolytic subunit (Staphylococcus aureus (strain NCTC 8325)) (UniProt Q2G036); experiment: Inhibition of N-terminal His6-sumo-tagged full length Staphylococcus aureus ClpP expressed in Escherichia coli […] (DE3) assessed as Kinact/Ki ratio […] and measured after 1 hr by fluorescence based assay
T1 sequence (whole entry): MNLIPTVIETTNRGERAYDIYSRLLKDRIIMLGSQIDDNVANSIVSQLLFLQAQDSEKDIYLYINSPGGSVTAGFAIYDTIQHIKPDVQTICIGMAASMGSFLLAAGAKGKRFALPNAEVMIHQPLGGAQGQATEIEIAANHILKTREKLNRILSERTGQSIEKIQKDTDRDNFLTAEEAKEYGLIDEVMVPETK

[2] = target: T2, ATP-dependent Clp protease proteolytic subunit (Staphylococcus aureus (strain NCTC 8325), UniProt Q2G036); experiment: Inhibition of ClpP in methicillin-resistant Staphylococcus aureus ATCC 33591 assessed as reduction in bacteria-induced hemolysis of sheep erythrocytes by measuring hemoglobin release incubated for 15 mins
T2 sequence (Q2G036 whole entry): T1 sequence (whole entry)

[3] = Cytotoxicity in human HeLa cells assessed as reduction in cell viability incubated for 24 hrs by MTT assay; type: cell-based
Outline: (§1)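 MTT assay. HeLa (3×10^3 cells) or HepG2 (4×10^3 cells) seeded in DMEM and grown 24 h, then given compound for a further 24 h. Absorbance read at 570 nm against DMSO wells. GI50 from dose-response fit; three experiments, triplicate wells.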

[4] = Cytotoxicity in human HepG2 cells assessed as reduction in cell viability incubated for 24 hrs by MTT assay; type: cell-based; outline: as §1
[5] = Inhibition of Staphylococcus aureus ClpXP expressed in Escherichia coli […] using FITC-casein substrate in presence of ATP-regenerating system incubated for 50 mins by fluorescence based assay
Outline: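 3.6 μM SaClpP with 3 μM SaClpX in 25 mM Hepes pH 7.5, 20 mM MgCl2, 30 mM KCl, 0.03% Tween 20, 10% glycerol, 2 mM DTT. ATP regeneration: 4 mM ATP, 20 U/mL creatine kinase, 16 mM creatine phosphate. FITC-casein 0.048 mg/mL, 494/521 nm for 50 min; slope 300–1200 s vs DMSO. Thrice, triplicate wells.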

[6] = target: 20S proteasome (Homo sapiens) (UniProt P49721+P20618+P28074+P28062+P28065+P28072+P25786+P25787+P25788+P25789+P28066+P60900+O14818+Q8TAA3+P40306+A5LHX3+P49720+P28070+Q99436); experiment: Inhibition of 20S proteasome (unknown origin) pre-incubated before Suc-LLVY-AM addition and measured after 1 hr by fluorescence based assay; type: protein-complex assay
[7] = Inhibition of AlgW (unknown origin) up to 100 uM pre-incubated for 10 mins before Abz-T-V-A-W-pNA addition and measured after 1 hr by fluorescence based assay
[8] = target: T1, ATP-dependent Clp protease proteolytic subunit (Staphylococcus aureus (strain NCTC 8325)); experiment: Inhibition of ClpP in wild type Staphylococcus aureus NCTC8325 assessed as reduction in bacteria-induced hemolysis of sheep erythrocytes by measuring hemoglobin release incubated for 15 mins
Outline: (§2)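 S. aureus strains grown overnight in MHB, diluted to OD600 0.05, then grown at 37 °C to OD600 ~0.6. Serially diluted inhibitor or DMSO added for 8 h more growth. Supernatant mixed 1:1 with 5% sheep erythrocytes, spun 1,500 rpm for 15 min, hemoglobin read at 545 nm. EC50 by nonlinear fit; thrice, triplicate tubes.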

[9] = target: T1, ATP-dependent Clp protease proteolytic subunit (Staphylococcus aureus (strain NCTC 8325)); experiment: Inhibition of ClpP in Staphylococcus aureus NCTC8325 with complemented deltaclpP/pYJ335::clpP (deltaclpP+) assessed as reduction in bacteria-induced hemolysis of sheep erythrocytes by measuring hemoglobin release incubated for 15 mins; outline: as §2
Staphylococcus aureus [10] = experiment: Inhibition of virulence-related genes expression in methicillin-resistant Staphylococcus aureus ATCC 33591 assessed as reduction in agrB expression at 16 uM by qPCR analysis relative to control; type: functional
Outline: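 Total RNA from 2×10⁸ CFU treated MRSA by liquid-nitrogen freeze-thaw and TRIzol; qPCR relative to gyrB endogenous control; three experiments, triplicate wells.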

[11] = Toxicity in BALB/c mouse model of skin abscess infected with methicillin-resistant Staphylococcus aureus ATCC 33591 assessed as effect on LDH levels at 1.5 to 3 mg/kg injected into shaved area of skin once daily for 4 days; type: organism-based; details: in vivo, other, 96 h
Outline: (§3)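 Infected BALB/c mice (n=5/group) dosed 1.5 or 3 mg/kg into the infected skin once daily for 4 days; blood collected on day 4 and day 14, centrifuged 3,500 rpm 15 min, serum biochemistry analysed.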

[12] = Toxicity in BALB/c mouse model of skin abscess infected with methicillin-resistant Staphylococcus aureus ATCC 33591 assessed as increase in direct bilirubin levels at 1.5 to 3 mg/kg injected into shaved area of skin once daily for 4 days; type: organism-based; details: in vivo, other, 96 h; outline: as §3
[13] = Toxicity in BALB/c mouse model of skin abscess infected with methicillin-resistant Staphylococcus aureus ATCC 33591 assessed as increase in direct bilirubin levels at 1.5 to 3 mg/kg injected into shaved area of skin once daily for 4 days measured on day 14; type: organism-based; details: in vivo, other, 96 h; outline: as §3
[14] = Toxicity in BALB/c mouse model of skin abscess infected with methicillin-resistant Staphylococcus aureus ATCC 33591 assessed as effect on albumin levels at 1.5 to 3 mg/kg injected into shaved area of skin once daily for 4 days; type: organism-based; details: in vivo, other, 96 h; outline: as §3
[15] = Toxicity in BALB/c mouse model of skin abscess infected with methicillin-resistant Staphylococcus aureus ATCC 33591 assessed as effect on alkaline phosphatase levels at 1.5 to 3 mg/kg injected into shaved area of skin once daily for 4 days; type: organism-based; details: in vivo, other, 96 h; outline: as §3
Staphylococcus aureus [16] = experiment: (§4) Antivirulence activity against methicillin-resistant Staphylococcus aureus ATCC 33591 infected in BALB/c mouse model of skin abscess assessed as preservation of skin integrity at 1.5 to 3 mg/kg injected into shaved area of skin once daily for 4 days measured after 12 hrs post last dose by hematoxylin and eosin staining based optical microscopy; type: functional, organism-based
Outline: (§5)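 Same MRSA ATCC 33591 skin-abscess model in female BALB/c mice (n=5/group), 40 µL compound at 1.5 or 3 mg/kg injected into the infected shaved skin once daily for 4 days. On day 4 infected skin and heart, liver, spleen, lung, kidney fixed in 4% paraformaldehyde, embedded, sectioned, H&E stained and examined by microscopy; PBS-treated uninfected and vehicle controls.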

Staphylococcus aureus [17] = experiment: as §4, with “reduction in” for “preservation of”, “inflammation” for “integrity”; type: functional, organism-based; outline: as §5
Staphylococcus aureus [18] = experiment: as §4, with “reduction in liver histopathological changes” for “preservation of skin integrity”; type: functional, organism-based; outline: as §5
Staphylococcus aureus [19] = experiment: as §4, with “reduction in spleen histopathological changes” for “preservation of skin integrity”; type: functional, organism-based; outline: as §5

## CC(C)C[C@H](NC(=O)[C@H](Cc1c[nH]c2ccccc12)NC(=O)c1cc(Cl)ccc1Cl)B(O)O
[1]
  Ratio: 16.7 ×10² /s.M
[2]
  EC50: 1.4 µM
[3]
  GI50 at 24 h: 108 µM
[4]
  GI50 at 24 h: 83.4 µM
[5]
  IC50: 69.6 µM
[6]
  inhibition: Active
[7]
  inhibition: inactive
[8]
  inhibition: Dose-dependent effect
[9]
  inhibition: Dose-dependent effect
Staphylococcus aureus [10]
  fold change (FC): 2
[11]
  Activity: Non-Toxic
[12]
  Activity: Toxic
[13]
  Activity: Non-Toxic
[14]
  Activity: Non-Toxic
[15]
  Activity: Non-Toxic
Staphylococcus aureus [16]
  Activity: Active
Staphylococcus aureus [17]
  Activity: Active
Staphylococcus aureus [18]
  Activity: Active
Staphylococcus aureus [19]
  Activity: Active
